How the values were obtained:
luteinizing hormone (LH) = assay: Pharmacodynamics: plasma LH; format: in vivo, female Sprague–Dawley rats; details: rats, triptorelin 9 μg/kg s.c., ELISA, n = 8
Outline: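 Six-week-old female rats (200 g ± 20 g) with similar cycles were split randomly into two groups of eight. One group received subcutaneous drug solution (9 μg/kg). The other received the microneedle patch (9 μg/kg) on shaved back skin, finger-pressed 3 min before the base was removed. Orbital-plexus blood was taken into heparinised tubes at 0.5–48 h and plasma stored at −80 °C. LH was measured by ELISA kit.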

[1] = stated in introduction; ref Bethesda, [2012]; cited from earlier work
[2] = Pharmacokinetics of triptorelin in rats; format: in vivo, female Sprague–Dawley rats
Outline: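 Female rats aged 6 weeks were randomised into two groups (n = 8). One group received a 9 μg/kg subcutaneous solution and the other a 9 μg/kg microneedle patch on shaved back skin, pressed 3 min. Heparinised orbital-plexus blood was sampled at 0.5, 1, 2, 4, 8, 24 and 48 h. Plasma was centrifuged, stored at −80 °C and assayed by LC–MS/MS. PK parameters were computed from concentration–time profiles.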

[3] = female, Sprague-Dawley, rat, plasma, sc, 9 ug/kg

For `CC(C)C[C@H](NC(=O)[C@@H](Cc1c[nH]c2ccccc12)NC(=O)[C@H](Cc1ccc(O)cc1)NC(=O)[C@H](CO)NC(=O)[C@H](Cc1c[nH]c2ccccc12)NC(=O)[C@H](Cc1c[nH]cn1)NC(=O)[C@@H]1CCC(=O)N1)C(=O)N[C@@H](CCCNC(=N)N)C(=O)N1CCC[C@H]1C(=O)NCC(N)=O` [triptorelin, Triptorelin acetate], which “plasma LH levels at 48 h” value (luteinizing hormone (LH)) is on record?
Its value is “returned to a normal physiological state”.

What about the “enhanced activity compared with GnRH” value [1] of the same compound?
Its value is 100 fold.

And the AUC(0-t) [2, 3]?
The AUC(0-t) was 8.65 ± 0.41 ng·h/mL.

And the Cmax [2, 3]?
Its Cmax is 10.5 ± 0.6 ng/mL.

And the Tmax [2, 3]?
The Tmax was 0.5 h.

What about the half-life [2, 3] of the same compound?
The half-life was 2.11 ± 0.05 h.

What about the “triptorelin concentration in plasma at 24 h” value ([2]; rats, 9 μg/kg s.c., 24 h, LC–MS/MS) of the same compound?
Its value is “could not be detected”.
